Converted amounts (≈) assume the structure as drawn.
Legend:
[1] = Equilibrium solubility of the compound at pH 7.4; type: physicochemical; conditions: buffer
[2] = test system: RS4-11; test: Induction of apoptosis in human RS4:11 cells overexpressing BCL-2 assessed as caspase 3/7 activation after 6 hrs by quantitative luminescence assay; type: functional, cell-based; conditions: RS4-11, 6 h
Method in brief: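 RS4;11 cells seeded 10,000/well in RPMI with 10% FBS; after 16 h, compound added in duplicate for 6 h at 37 °C. Equal volume of Caspase-Glo 3/7 reagent added, 1 h, luminescence read. DMSO set minimum and ABT-263 maximum caspase activity. EC50 averaged from at least two experiments.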

[3] = target: Bcl-2-like protein 1 (Homo sapiens, UniProt Q07817); test: Inhibition of c-terminal 6xHis-tagged Bcl-xL (amino acids 1 to 209) (unknown origin) preincubated for 1 hr prior to substrate addition measured after 20 mins by fluorescence polarization assay
Bcl-2-like protein 1, sequence (Q07817 whole entry, the tested form may be a part): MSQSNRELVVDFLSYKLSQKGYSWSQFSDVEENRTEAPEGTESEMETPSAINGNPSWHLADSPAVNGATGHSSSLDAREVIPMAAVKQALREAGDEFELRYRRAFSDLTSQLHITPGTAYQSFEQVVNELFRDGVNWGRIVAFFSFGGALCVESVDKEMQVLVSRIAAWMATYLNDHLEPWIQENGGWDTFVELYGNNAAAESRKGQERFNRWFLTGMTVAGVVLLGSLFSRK
Method in brief: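 Bcl-xL (aa 1–209, C-terminal 6xHis) at 0.8 nM preincubated 1 h with serial antagonist dilutions, then 2 nM FITC-labelled Bim BH3 peptide tracer added; buffer 20 mM HEPES pH 7.5, 1 mM DTT, 0.005% Tween-20, 50 mM NaCl.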

[4] = target: Apoptosis regulator Bcl-2 (Homo sapiens, UniProt P10415); test: Inhibition of c-terminal 6xHis-tagged Bcl-2 (amino acids 1 to 204) (unknown origin) preincubated for 1 hr prior to substrate addition measured after 20 mins by fluorescence polarization assay
Apoptosis regulator Bcl-2, sequence (P10415 whole entry, the tested form may be a part): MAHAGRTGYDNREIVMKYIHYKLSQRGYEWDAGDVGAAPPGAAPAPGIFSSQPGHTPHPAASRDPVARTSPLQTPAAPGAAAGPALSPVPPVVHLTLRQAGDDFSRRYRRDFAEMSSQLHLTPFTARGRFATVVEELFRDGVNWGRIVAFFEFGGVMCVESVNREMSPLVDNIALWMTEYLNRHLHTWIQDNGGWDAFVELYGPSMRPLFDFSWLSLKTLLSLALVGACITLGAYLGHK

[5] = Dissociation constant, pKa of the compound; type: physicochemical

With `O=C(NS(=O)(=O)c1ccc(N[C@H](CCN2CCOCC2)CSc2ccccc2)c(S(=O)(=O)C(F)(F)F)c1)c1ccc(N2CCC(S(=O)(=O)c3ccccc3-c3ccc(Cl)cc3)CC2)cc1` the solubility thermodynamic [1] was 27 µM (≈ 26.8 µg/mL), the EC50 [2] was over 1.1 µM and the IC50 [3] was 0.021 µM. It also gave an IC50 [4] of 0.087 µM.
`O=C(NS(=O)(=O)c1ccc(N[C@H](CCN2CCOCC2)CSc2ccccc2)c(S(=O)(=O)C(F)(F)F)c1)c1ccc(N2CCC(Sc3ccccc3-c3ccc(Cl)cc3)CC2)cc1` gave a solubility thermodynamic [1] of 27 µM (≈ 25.9 µg/mL), an EC50 [2] of over 0.516 µM and an IC50 [3] of 0.031 µM. The IC50 [4] was 0.061 µM.
With `CN(C)C(=O)COc1ccc(-c2ccc(Cl)cc2)c(CN2CCN(c3ccc(C(=O)NS(=O)(=O)c4ccc(N[C@H](CCN5CCOCC5)CSc5ccccc5)c(S(=O)(=O)C(F)(F)F)c4)cc3)CC2)c1` the solubility thermodynamic [1] was 2 µM (≈ 2.09 µg/mL), the EC50 [2] was 0.051 µM and the IC50 [3] was under 0.01 µM. It also gave an IC50 [4] of under 0.01 µM.
`CN(C)CCOc1cccc(-c2ccc(Cl)cc2)c1CN1CCN(c2ccc(C(=O)NS(=O)(=O)c3ccc(N[C@H](CCN4CCOCC4)CSc4ccccc4)c(S(=O)(=O)C(F)(F)F)c3)cc2)CC1` gave a solubility thermodynamic [1] of under 1 µM, an EC50 [2] of 0.004 µM and an IC50 [4] of under 0.01 µM.
Work on `NCC1(Cc2ccccc2-c2ccc(Cl)cc2)CCN(c2ccc(C(=O)NS(=O)(=O)c3ccc(N[C@H](CCN4CCOCC4)CSc4ccccc4)c(S(=O)(=O)C(F)(F)F)c3)cc2)CC1` yielded a solubility thermodynamic [1] of under 1 µM, an EC50 [2] of 0.395 µM and an IC50 [3] of under 0.01 µM. For the same molecule, the IC50 [4] was under 0.01 µM.
Work on `O=C(NS(=O)(=O)c1ccc(N[C@H](CCN2CCOCC2)CSc2ccccc2)c(S(=O)(=O)C(F)(F)F)c1)c1ccc(N2CCC(Oc3ccccc3-c3ccc(Cl)cc3)CC2)cc1` yielded a solubility thermodynamic [1] of 35 µM (≈ 33 µg/mL), an EC50 [2] of over 0.921 µM and an IC50 [3] of 0.038 µM. The IC50 [4] was 0.25 µM.
Work on `O=C(NS(=O)(=O)c1ccc(N[C@H](CCN2CCOCC2)CSc2ccccc2)c(S(=O)(=O)C(F)(F)F)c1)c1ccc(N2CC3(CN(Cc4ccccc4-c4ccc(Cl)cc4)C3)C2)cc1` yielded a solubility thermodynamic [1] of under 1 µM, an EC50 [2] of 0.61 µM and an IC50 [3] of 0.077 µM. The IC50 [4] was over 0.468 µM.
With `N=C(NS(=O)(=O)c1ccc(N[C@H](CCN2CCOCC2)CSc2ccccc2)c(S(=O)(=O)C(F)(F)F)c1)c1ccc(N2CCN(Cc3ccccc3-c3ccc(Cl)cc3)CC2)cc1` the solubility thermodynamic [1] was under 1 µM, the EC50 [2] was over 3.19 µM and the IC50 [3] was 0.063 µM. It also gave an IC50 [4] of 0.019 µM.
Work on `N#CC1(Cc2ccccc2-c2ccc(Cl)cc2)CCN(c2ccc(C(=O)NS(=O)(=O)c3ccc(N[C@H](CCN4CCOCC4)CSc4ccccc4)c(S(=O)(=O)C(F)(F)F)c3)cc2)CC1` yielded a solubility thermodynamic [1] of 2 µM (≈ 1.93 µg/mL), an EC50 [2] of 0.504 µM and an IC50 [3] of under 0.01 µM. It also gave an IC50 [4] of under 0.01 µM.
Molecule `O=C(NS(=O)(=O)c1ccc(N[C@H](CCN2CCOCC2)CSc2ccccc2)c(S(=O)(=O)C(F)(F)F)c1)c1csc(N2CCN(Cc3ccccc3-c3ccc(Cl)cc3)CC2)n1` has a solubility thermodynamic [1] of 2 µM (≈ 1.9 µg/mL), an EC50 [2] of 0.385 µM and an IC50 [3] of 0.098 µM. For the same molecule, the pKa [5] was 2.6 and the IC50 [4] was 0.119 µM.
For `CCOC(=O)C1(Cc2ccccc2-c2ccc(Cl)cc2)CCN(c2ccc(C(=O)NS(=O)(=O)c3ccc(N[C@H](CCN4CCOCC4)CSc4ccccc4)c(S(=O)(=O)C(F)(F)F)c3)cc2)CC1`, the solubility thermodynamic [1] was under 1.5 µM, the EC50 [2] was 1.79 µM and the IC50 [3] was 0.03 µM. For the same molecule, the IC50 [4] was 0.017 µM.
`O=C(NS(=O)(=O)c1ccc(N[C@H](CCN2CCOCC2)CSc2ccccc2)c(S(=O)(=O)C(F)(F)F)c1)c1ccc(P2(=O)CCN(Cc3ccccc3-c3ccc(Cl)cc3)CC2)cc1` gave a solubility thermodynamic [1] of 4 µM (≈ 3.9 µg/mL), an EC50 [2] of over 1.1 µM and an IC50 [3] of 0.308 µM. It also gave an IC50 [4] of over 1.1 µM.
Work on `O=C(NS(=O)(=O)c1ccc(N[C@H](CCN2CCOCC2)CSc2ccccc2)c(S(=O)(=O)C(F)(F)F)c1)c1ccc(N2CCC(C(=O)c3ccccc3-c3ccc(Cl)cc3)CC2)cc1` yielded an EC50 [2] of over 1.1 µM, an IC50 [3] of under 0.01 µM and an IC50 [4] of 0.065 µM.
For `CN(C)C(=O)COc1cccc(-c2ccc(Cl)cc2)c1CN1CCN(c2ccc(C(=O)NS(=O)(=O)c3ccc(N[C@H](CCN4CCOCC4)CSc4ccccc4)c(S(=O)(=O)C(F)(F)F)c3)cc2)CC1`, the solubility thermodynamic [1] was under 1 µM, the EC50 [2] was 0.018 µM and the IC50 [3] was under 0.01 µM. It also gave an IC50 [4] of under 0.01 µM.
For `O=C(NS(=O)(=O)c1ccc(N[C@H](CCN2CCOCC2)CSc2ccccc2)c(S(=O)(=O)C(F)(F)F)c1)c1ccc(N2CCN(Cc3ccccc3-c3ccc(Cl)cc3)CC2)nn1`, the solubility thermodynamic [1] was 38 µM (≈ 35.9 µg/mL), the EC50 [2] was 0.563 µM and the IC50 [3] was 0.378 µM. The pKa [5] was 3.6 and the IC50 [4] was 0.27 µM.
`O=C(NS(=O)(=O)c1ccc(N[C@H](CCN2CCOCC2)CSc2ccccc2)c(S(=O)(=O)C(F)(F)F)c1)c1ccc(N2CCC([S@@+]([O-])c3ccccc3-c3ccc(Cl)cc3)CC2)cc1` gave a solubility thermodynamic [1] of 26 µM (≈ 25.4 µg/mL), an EC50 [2] of 0.09 µM and an IC50 [3] of 0.011 µM. It also gave an IC50 [4] of 0.019 µM.
Molecule `Cn1ncc(CN2CCN(c3ccc(C(=O)NS(=O)(=O)c4ccc(N[C@H](CCN5CCOCC5)CSc5ccccc5)c(S(=O)(=O)C(F)(F)F)c4)cc3)CC2)c1-c1ccc(Cl)cc1` has a solubility thermodynamic [1] of under 1 µM, an EC50 [2] of 0.42 µM and an IC50 [3] of under 0.01 µM. It also gave an IC50 [4] of under 0.01 µM.
`O=C(NS(=O)(=O)c1ccc(N[C@H](CCN2CCOCC2)CSc2ccccc2)c(S(=O)(=O)C(F)(F)F)c1)c1ccc(N2CCC([S@+]([O-])c3ccccc3-c3ccc(Cl)cc3)CC2)cc1` showed a solubility thermodynamic [1] of 12 µM (≈ 11.7 µg/mL), an EC50 [2] of over 1.1 µM and an IC50 [3] of 0.054 µM. The IC50 [4] was 0.545 µM.
Molecule `O=C(NS(=O)(=O)c1ccc(N[C@H](CCN2CCOCC2)CSc2ccccc2)c(S(=O)(=O)C(F)(F)F)c1)c1ccc(N2CCC(CO)(Cc3ccccc3-c3ccc(Cl)cc3)CC2)cc1` has a solubility thermodynamic [1] of 6 µM (≈ 5.83 µg/mL), an EC50 [2] of 0.112 µM and an IC50 [3] of under 0.01 µM. For the same molecule, the IC50 [4] was 0.059 µM.
Molecule `O=C(NS(=O)(=O)c1ccc(N[C@H](CCN2CCOCC2)CSc2ccccc2)c(S(=O)(=O)C(F)(F)F)c1)c1ccc(N2CCN(Cc3cccnc3-c3ccc(Cl)cc3)CC2)cc1` has an EC50 [2] of 0.374 µM, an IC50 [3] of 0.025 µM and an IC50 [4] of 0.026 µM.
Molecule `CN(C)CCOc1ccc(-c2ccc(Cl)cc2)c(CN2CCN(c3ccc(C(=O)NS(=O)(=O)c4ccc(N[C@H](CCN5CCOCC5)CSc5ccccc5)c(S(=O)(=O)C(F)(F)F)c4)cc3)CC2)c1` has a solubility thermodynamic [1] of under 1 µM, an EC50 [2] of 0.023 µM and an IC50 [3] of under 0.01 µM. It also gave an IC50 [4] of under 0.01 µM.
Work on `O=C(NS(=O)(=O)c1ccc(N[C@H](CCN2CCOCC2)CSc2ccccc2)c(S(=O)(=O)C(F)(F)F)c1)c1ccc(N2CCN(Cc3ccccc3-c3ccc(Cl)cc3)CC2)cc1` yielded a solubility thermodynamic [1] of 14 µM (≈ 13.2 µg/mL), an EC50 [2] of 0.011 µM and an IC50 [3] of 0.016 µM. For the same molecule, the IC50 [4] was 0.011 µM.
Work on `O=C(NS(=O)(=O)c1ccc(N[C@H](CCN2CCOCC2)CSc2ccccc2)c(S(=O)(=O)C(F)(F)F)c1)c1ccc(N2CCN(Cc3ccccc3-c3ncc(Cl)cn3)CC2)cc1` yielded a solubility thermodynamic [1] of under 1 µM, an EC50 [2] of 3.98 µM and an IC50 [3] of 0.021 µM. The IC50 [4] was 0.021 µM.
Work on `CC1(C)CCC(c2ccc(Cl)cc2)=C(CN2CCN(c3ccc(C(=O)NS(=O)(=O)c4ccc(N[C@H](CCN5CCOCC5)CSc5ccccc5)c(S(=O)(=O)C(F)(F)F)c4)cc3)CC2)C1` [NAVITOCLAX] yielded an EC50 [2] of 0.014 µM.
`O=C(NS(=O)(=O)c1ccc(N[C@H](CCN2CCOCC2)CSc2ccccc2)c(S(=O)(=O)C(F)(F)F)c1)c1cnc(N2CCN(Cc3ccccc3-c3ccc(Cl)cc3)CC2)nc1` showed a solubility thermodynamic [1] of 3 µM (≈ 2.83 µg/mL), an EC50 [2] of 0.177 µM and an IC50 [3] of 0.039 µM. The pKa [5] was 3.5 and the IC50 [4] was 0.018 µM.
Work on `O=C(NS(=O)(=O)c1ccc(N[C@H](CCN2CCOCC2)CSc2ccccc2)c(S(=O)(=O)C(F)(F)F)c1)c1ccc(N2CCP(=O)(Cc3ccccc3-c3ccc(Cl)cc3)CC2)cc1` yielded a solubility thermodynamic [1] of 21 µM (≈ 20.5 µg/mL), an EC50 [2] of over 1.1 µM and an IC50 [3] of 0.018 µM. The IC50 [4] was 0.054 µM.
With `O=C(NS(=O)(=O)c1ccc(N[C@H](CCN2CCOCC2)CSc2ccccc2)c(S(=O)(=O)C(F)(F)F)c1)c1ccc(N2CCN(Cc3cn[nH]c3-c3ccc(Cl)cc3)CC2)cc1` the solubility thermodynamic [1] was under 1 µM, the EC50 [2] was over 10 µM and the IC50 [3] was 0.038 µM. It also gave an IC50 [4] of 0.04 µM.
`O=C(NS(=O)(=O)c1ccc(N[C@H](CCN2CCOCC2)CSc2ccccc2)c(S(=O)(=O)C(F)(F)F)c1)c1ccc(N2CCN(Cc3ccncc3-c3ccc(Cl)cc3)CC2)cc1` showed an EC50 [2] of 0.201 µM, an IC50 [3] of 0.015 µM and an IC50 [4] of under 0.01 µM.
